# Measurements published in article PMC7104901 (Diabetes Technology & Therapeutics, 2020).
# Key:
# Type in all cases: in vivo, human
# [1] = test system: subjects with type 1 diabetes; assay: Euglycemic clamp pharmacodynamics; conditions: for Clamp stopped prematurely due to BG reaching threshold (≥200 mg/dL for 30 min): number of subjects after 0.3 U/kg single dose; for GIR-AUC0–12h treatment ratio, point estimate (90% CI): 0.3 U/kg single dose, euglycemic clamp
# In short: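 Randomized, double-blind, 3-period crossover in adult males with T1D; fasted single 0.3 U/kg subcutaneous dose after basal-insulin washout (≥48 h), glulisine stopped ≥10 min predose, BG stable ≥1 h without glucose. A Biostator tracked arterialized venous BG and GIR continuously for 12 h, calibrated every 30 min. Stopped early if BG exceeded 200 mg/dL without glucose for 30 min. Weight-standardized GIR-AUC0–12h given as ratio of geometric means (90% CI).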
# [2] = Plasma insulin aspart pharmacokinetics after single subcutaneous dose; conditions: linear mixed effects model, 0.3 U/kg single dose
# In short: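 Adults with type 1 diabetes, off basal insulin ≥48 h and fasted overnight, clamped at blood glucose 100 mg/dL before subcutaneous dosing. Plasma was separated within 20 min and stored at −60 to −80°C. Samples were assayed by LC-MS/MS (100–8000 pg/mL, LLOQ 100 pg/mL) and censored at any rescue insulin. AUCs used the log-linear trapezoidal rule. Log-parameters were analysed by mixed model and back-transformed with 90% CI.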
# [3] = test system: subjects with type 1 diabetes; assay: Safety and tolerability; conditions: single 0.3 U/kg dose
# In short: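 Adult males with T1D each got a fasted single subcutaneous 0.3 U/kg dose per period in a double-blind 3-period crossover under 12 h euglycemic clamp. Safety was assessed by 12-lead ECG, vital signs, routine laboratory tests, physical examination, adverse event reporting and injection-site reaction assessment. Treatment-emergent events were counted as subjects reporting per treatment.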
# [4] = ratio of geometric means vs. NN-Asp-EU
# [5] = ratio of geometric means vs. NN-Asp-US
Substance,Clamp stopped prematurely due to BG reaching threshold (≥200 mg/dL for 30 min) [1],"INS-AUCinf treatment ratio, point estimate (90% CI) [2, 4]","INS-AUClast treatment ratio, point estimate (90% CI) [2, 4]","INS-Cmax treatment ratio, point estimate (90% CI) [2, 4]","GIR-AUC0–12h treatment ratio, point estimate (90% CI) [1, 4]","INS-AUCinf treatment ratio, point estimate (90% CI) [2, 5]","INS-AUClast treatment ratio, point estimate (90% CI) [2, 5]","INS-Cmax treatment ratio, point estimate (90% CI) [2, 5]","GIR-AUC0–12h treatment ratio, point estimate (90% CI) [1, 5]",Tolerability [3]
insulin aspart [NN-Asp-EU],15 subjects,–,–,–,–,–,–,–,–,–
insulin aspart [NN-Asp-US],18 subjects,1.00 (0.95–1.04),1.00 (0.95–1.05),1.04 (0.96–1.12),0.97 (0.90–1.05),–,–,–,–,–
insulin aspart [SAR-Asp],17 subjects,0.92 (0.88–0.96),0.93 (0.88–0.97),0.97 (0.90–1.05),0.96 (0.89–1.04),0.92 (0.88–0.96),0.93 (0.89–0.98),0.93 (0.87–1.01),0.99 (0.91–1.07),well tolerated
